Results from different studies.
Each line is one published result; the experiments were not run side by side.
Cell line: U-937
Read-out: cell growth or viability

SMILES	assay	setting	IC50
C#CCSc1nc(Sc2nnnn2-c2ccccc2)c2nnn(Cc3ccc(OC)cc3)c2n1	MTS	6 days	3230 nM
Nc1nc(Nc2ccc3c(c2)CC[C@@H](N2CCCC2)CC3)nn1-c1cc2c(nn1)-c1ccccc1CCC2	trypan blue	72 h	1450 nM
O=C1CCCCC1C1C2C=CC=CC1/C(=C/c1ccccc1)C2 (stereo not drawn)	flow cytometry		77 nM
COc1cc(Nc2nccc(-c3cnn4nc(OC)ccc34)n2)cc(C(F)(F)F)c1	ATP luminescence		210 nM
COc1cc2nccc(Oc3ccc(NC(=O)C4(C(=O)Nc5ccc(F)cc5)CC4)cc3)c2cc1OC	trypan blue	72 h	2990 nM
COc1cc(-c2ncn(/C=C\C(=O)OC(C)C)n2)cc(C(F)(F)F)c1		72 h	223 nM
CC(C)[C@H](N)C(=O)N1CCC[C@H]1B(O)O	ATP luminescence	48 h	> 60000 nM
CC(C)C[C@H](NC(=O)[C@H](Cc1ccccc1)NC(=O)c1cnccn1)B(O)O	ATP luminescence		4.4 nM
CCC[C@H](Nc1nc(-c2ccc(NC(=O)NCC)c(OC)c2)ncc1C)c1cccnc1	fluorescence	72 h	33.1 nM
CCCCCCCCC1=CC2C=CC=CC1C2C1CCCCC1=O (stereo not drawn)	flow cytometry		84 nM
N[C@@H](CC(=O)N1CCN(C(c2ccc(F)cc2)c2ccc(F)cc2)CC1)C(=O)N1Cc2ccccc2C1	ATP luminescence	48 h	27400 nM
CC(=O)OCCC1=CC2C=CC=CC1C2C1CCCCC1=O (stereo not drawn)	flow cytometry		167 nM
CC(=O)O[C@H]1C(=O)[C@@]2(C)[C@H]([C@H](OC(=O)c3ccccc3)[C@]3(O)C[C@H](OC(=O)[C@H](O)[C@@H](NC(=O)c4ccccc4)c4ccccc4)C(C)=C1C3(C)C)[C@]1(OC(C)=O)CO[C@@H]1C[C@@H]2O		72 h	2.7 nM
CC[C@]1(O)C[C@H]2CN(CCc3c([nH]c4ccccc34)[C@@](C(=O)OC)(c3cc4c(cc3OC)N(C=O)[C@H]3[C@@](O)(C(=O)OC)[C@H](OC(C)=O)[C@]5(CC)C=CCN6CC[C@]43[C@@H]65)C2)C1	fluorescence	72 h	7.6 nM
CCOC(=O)CCC1=CC2C=CC=CC1C2C1CCCCC1=O (stereo not drawn)	flow cytometry		51 nM
